rCAG binder – binders of r(CAG) RNA repeats, primary screen, biochemical, fluorescence. r(CAG) RNA repeat, TO-PRO-1 dye displacement fluorescence. inhibition, % at 3 µM. 370,000 tested, 1.3% active. AID 651821, 2012;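 active means inhibition above the plate cutoff, the mean of all test compounds on that plate plus 3 SD, cut at about 35% in these data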;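 further: higher means more dye released from RNA so lower well fluorescence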
LMPTP block – LMPTP phosphatase inhibitors, primary screen, biochemical, fluorescence intensity, uHTS. recombinant LMPTP-A, OMFP fluorogenic substrate. inhibition, % at 20 µM. AID 651560, 2012. 360,000 tested, 0.22% active;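 active means compounds that cut the enzyme signal by at least half of the control window in the single-dose screen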
Target sequence (P24666 whole entry, looked up): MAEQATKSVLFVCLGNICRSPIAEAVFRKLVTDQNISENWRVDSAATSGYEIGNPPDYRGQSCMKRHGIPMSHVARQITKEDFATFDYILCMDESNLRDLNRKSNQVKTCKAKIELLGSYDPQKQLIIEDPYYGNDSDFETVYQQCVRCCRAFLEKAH
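Test system – LMPTP-A enzyme · Amount – LMPTP-A at 0.625 nM final in the reaction · Buffer or medium – Bis-Tris pH 6.0, DTT, detergent · Reagent – OMFP 400 µM · Doses – single 20 µM dose · Schedule – reaction 50 min, room temperature, dark · Detection – fluorescence intensity of OMFP turnover product · Evaluation – percent inhibition versus substrate-only and uninhibited controls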
STEP block – STEP phosphatase inhibitors, primary screen, biochemical, fluorescence intensity, uHTS; Tyrosine-protein phosphatase non-receptor type 5 (Homo sapiens), P54829; recombinant STEP, OMFP fluorogenic substrate; inhibition, % at 20 µM; 360,000 tested, 0.25% active;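 active means inhibition at 20 µM, scaled per plate between control wells, above about 37%, limit read from the data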
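System: STEP (striatal-enriched tyrosine phosphatase) enzyme, cell-free; medium: Bis-Tris pH 6.0 buffer with DTT, detergent; dosing: 20 µM, 1% DMSO; times: reaction 20 min, ambient temperature; detection: fluorescence, 480/540 nm; read-out basis: normalized % inhibition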
Scp1 inh – Scp-1 phosphatase inhibitors, primary screen, biochemical, colorimetric, uHTS; Carboxy-terminal domain RNA polymerase II polypeptide A small phosphatase 1 (Homo …; 340,000 tested, 0.88% active; Recombinant Scp1, phosphopeptide, malachite green phosphate absorbance; inhibition, % at 20 µM; AID 493091, 2011;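 active means inhibition above about 50% at 20 µM, limit read from the data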
Target sequence (Q9GZU7 76-261 limits assumed): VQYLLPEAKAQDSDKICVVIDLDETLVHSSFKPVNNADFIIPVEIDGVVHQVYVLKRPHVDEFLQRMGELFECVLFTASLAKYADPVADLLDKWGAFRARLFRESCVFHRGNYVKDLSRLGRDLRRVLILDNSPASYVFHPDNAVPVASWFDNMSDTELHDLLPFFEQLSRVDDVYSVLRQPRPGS
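assay system = SCP-1 phosphatase catalytic domain, residues 76-261 | buffer or medium = 50 mM Tris acetate pH 5.5, 0.005% Tween-20, 10 mM MgCl2 | incubation = enzyme reaction 45 min at room temperature, colour 5 min, stabilisation 30 min | signal = Phosphate-binding colour reagent, absorbance read at 630 nm | measure = % inhibition at 20 µM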
NadD block – inhibitors of S. aureus NadD, primary screen, biochemical, colorimetric, uHTS | purified NadD enzyme, colorimetric absorbance read-out | Nicotinate-nucleotide adenylyltransferase NadD (Staphylococcus aureus N315) | inhibition, % at 20 µM | 360,000 tested, 0.78% active; in the data active means inhibition above about 26%
rCAG binder conf – small molecules binding CAG repeat RNA – biochemical, fluorescence, confirmation. r(CAG) RNA repeat, TO-PRO-1 dye displacement fluorescence. 4,300 tested, 70% active. shares compounds with rCAG binder. inhibition, % at 3 µM;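 active means inhibition above a per-plate cutoff, the mean inhibition of sample wells plus 3 SD, cut at about 35% in these data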;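 further: loss of TO-PRO-1 fluorescence as compound displaces dye from 1x1 AA loop RNA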
dCAG dye counter – displacement of TO-PRO-1 from CAG DNA duplex, counter-screen for rCAG RNA repeat binder project, biochemical, fluorescence, TO-PRO-1 dye, d(CAG) DNA oligo. inhibition, % at 3 µM. shares compounds with rCAG binder. d(CAG) DNA oligo TO-PRO-1 dye displacement. 4,300 tested, 94% active;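 active means inhibition above its plate's cutoff, the mean test-well inhibition plus 3 SD, cut at about 4.8% in these data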;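 further: hits displace the dye from DNA and so lower well fluorescence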
dCAG dye DR – inhibitors of DNA CAG/GTC TO-PRO-1 complex, dose response, counter-screen for rCAG RNA repeat binder project, biochemical, fluorescence, TO-PRO-1 dye | shares compounds with rCAG binder | DNA CAG/GTC duplex TO-PRO-1 dye displacement fluorescence | IC50, µM | 250 tested, 20% active | AID 686960, 2013; in the data active means IC50 below about 10 µM
Numbers stand for hits; . = inactive; / = no result given. The list is not random: actives were taken first. Their share in the collection is about 2.6%.

SMILES | rCAG binder | LMPTP block | STEP block | Scp1 inh | NadD block | rCAG binder conf | dCAG dye counter | others
Cc1ccc(S(=O)(=O)Nc2nc(C)c(C(=O)N/N=C/c3ccccc3)s2)cc1 | 80 | . | . | . | . | 70 | 24 | dCAG dye DR=.
COc1cc(/C=C2/C(C)=C(C#N)c3nc(N)c(C#N)c(C)c32)ccc1OCC(=O)O | 42 | / | / | . | / | 41 | 17
Cc1cc(C)c2nc(N3C(=O)C(O)=C(C(=O)c4ccco4)C3c3cccc(O)c3)sc2c1 (centres undefined) | 85.2 | . | . | . | . | 80.8 | 48.7
N=C1SC(c2ccccc2)C(=O)N1c1ncc(Cc2ccccc2)s1 (centres undefined) | 44.6 | . | . | . | . | 56.6 | 19.0
CCn1c2ccccc2c2cc(C=NNC(=O)c3ccoc3C)ccc21 | . | / | / | / | / | / | /
CCn1c(SCC(=O)Nc2nc(-c3ccc(C)cc3)cs2)nnc1-c1ccccc1 | . | . | . | . | . | / | /
COc1ccc(-n2c(SCC(=O)NNC(=S)Nc3ccc(C)cc3)nnc2-c2ccccc2)cc1 | . | / | / | / | / | / | /
COc1ccc(Cn2ccc3ccc(-c4ccc5ccn(Cc6ccc(OC)cc6)c5c4)cc32)cc1 | . | / | / | / | / | / | /
COc1ccc(S(=O)(=O)N2CCCCC2)cc1NS(=O)(=O)c1ccccc1F | . | . | . | . | . | / | /
O=C(NNC(=S)Nc1ccc(Br)cc1)c1ccc(N2CCOCC2)c([N+](=O)[O-])c1 | 73 | . | . | . | . | 67 | 28
O=C(Nc1ccccc1C(=O)O)c1cccc(NS(=O)(=O)c2ccc(Br)cc2)c1 | 81.4 | . | . | . | . | 68.4 | 26.5
Cc1cccc(S(=O)(=O)NC(=O)C2(C)CCN2C(=O)c2ccccc2CCc2ccccc2)c1 (centres undefined) | 39.1 | . | . | / | . | 45.3 | 11.2
O=S(=O)(c1ccccc1Br)N(Cc1cn(CC2CCCCC2)nn1)C1CC1 | . | / | / | / | / | / | /
Clc1ccc(CSc2nnc(-c3cccs3)o2)cc1Cl | . | / | / | / | / | / | /
COc1cccc(CC(=O)N(Cc2ccccc2)c2ccccc2C(=O)Nc2cc(OC)ccc2OC)c1 | . | / | / | / | / | / | /
C[C@H](O)[C@@H]1CN2CCc3c([nH]c4c(-c5ccccc5)cccc34)[C@@H]2C[C@@H]1N(C)CC1CCCCC1 | . | / | / | / | / | / | /
O=[N+]([O-])c1ccc(-c2ccc(/C=N/Nc3nc(N4CCCC4)nc(N4CCCC4)n3)o2)cc1 | . | . | . | . | . | / | /
Cc1c(OC(C(=O)O)c2ccccc2)ccc2c(-c3ccccc3)cc(=O)oc12 (centres undefined) | 37.4 | . | . | . | . | 37.9 | 9.0
CCOc1ccc(S(=O)(=O)Nc2cccc(-c3ccc(N4CCCCCC4)nn3)c2)cc1 | . | . | . | . | . | / | /
N#Cc1c(SCC(=O)Nc2ccc(Cl)cc2Cl)sc2c(O)cc(=O)[nH]c12 | 44 | . | . | . | . | . | 13
CCOc1ccc(-n2c(SCC(=O)Nc3ccccc3-c3ccccc3)nnc2-c2ccccc2)cc1 | . | / | / | / | / | / | /
CCOC(=O)c1ccc(NC(=O)CC2S/C(=N/N=C/c3c[nH]c4ccccc34)NC2=O)cc1 (centres undefined) | 78.2 | . | . | . | . | 84.7 | 47.5
O=C(Nc1ccc(C(F)(F)F)cc1)c1ccc2nc[nH]c2c1 | . | . | . | . | . | / | /
COc1ccc(S[C@]2(C(=O)N3CCOCC3)CC(=O)N(C(=O)Nc3ccc(C)c(Cl)c3)[C@@H]2c2ccc(OC)cc2)cc1 | . | / | / | / | / | / | /
Nc1c(Br)cc(Br)c2c1C(=O)c1c(cccc1S(=O)(=O)O)C2=O | 42.8 | . | . | . | . | 47.5 | 12.9
SMILES | rCAG binder | LMPTP block | STEP block | Scp1 inh | NadD block | rCAG binder conf | dCAG dye counter | others
Clc1ccc(-c2nc(NCCCN3CCOCC3)c3ccccc3n2)cc1 | . | . | . | . | . | / | /
COc1cccc(NS(=O)(=O)c2ccc3c(c2)C2C=CCC2C(c2ccc(C(=O)O)cc2)N3)c1 (centres undefined) | 95.7 | . | . | . | . | 90.0 | 62.3
CC(=O)OCC1=C(C(=O)O)N2C(=O)C(NC(=O)c3ccc(F)cc3)C2SC1 (centres undefined) | . | . | . | . | . | / | /
Cc1nn(-c2ccccc2)c(C)c1/C=N/NC(=O)c1cc(-c2ccc(Cl)s2)[nH]n1 | . | . | . | . | . | / | /
Cc1ccc(C)c(NC(=O)CSc2nc3nc(-c4cccs4)cc(C(F)(F)F)c3c(=O)[nH]2)c1 | 57.8 | . | . | . | . | 82.9 | 47.0
O=C(O)c1ccc(Cl)cc1Nc1nc2cc(Cl)ccc2o1 | 73.3 | . | . | . | . | 83.5 | 61.9
Cc1c(Cc2ccccc2)c(=O)oc2cc(OCC(=O)N[C@@H](Cc3ccccc3)C(=O)O)ccc12 | 42.2 | . | . | . | . | 44.9 | 12.3
Cc1ccc(NC(=O)NNC(=O)c2cc3ccccc3cc2O)c(C)c1 | . | . | . | . | . | / | /
COc1ccc(NC(=O)c2cc3ccccc3cc2O)cc1 | 46 | . | . | . | . | 39 | 16
CC(C)(C)NC(=O)C(c1ccccc1F)n1c(=O)c(-c2ccco2)nc2ccccc21 (centres undefined) | 40.9 | . | / | / | / | . | 7.8
COc1ccccc1Nc1nc(-c2ccc3c(c2)NC(=O)CO3)cs1 | . | . | . | . | . | / | /
O=C(O)c1ccc(CSc2nc(-c3ccccc3)cc(C(F)(F)F)n2)cc1 | 55 | . | . | . | . | 56 | 13
O=C1Nc2ccccc2N(O)N1c1ccc(Cl)cc1 | . | . | . | . | . | / | /
CCOC(=O)c1c(NS(=O)(=O)Cc2ccccc2)sc2c1CCCC2 | 45 | . | . | . | . | 64 | 21 | dCAG dye DR=.
Cc1[nH]n(-c2ccccc2)c(=O)c1N=Nc1ccccc1O | 40 | . | . | . | . | . | 13
COC(=O)c1ccc(CSc2nc3scc(-c4cccs4)c3c(=O)[nH]2)o1 | 35 | . | . | . | 34 | . | 14
Cc1ccc(NC(=O)CC2S/C(=N/N=C/c3c[nH]c4ccccc34)NC2=O)cc1 (centres undefined) | 47.4 | . | . | . | . | 64.2 | 23.4
COC(=O)c1c(NC(=O)C2CC2)sc2c1CCCC2 | . | . | . | . | . | / | /
